Drawing on ChEMBL document CHEMBL3352396, “Zwitterionic pyrimidinium adducts as antioxidants with therapeutic potential as nitric oxide scavenger” (Eur J Med Chem, 2014), this text covers IC50 and Ratio IC50 for 23 compounds.

Assay [1] is described as follows: Nitric oxide scavenging activity by naphthylethylenediamine dihydrochloride based Griesse-Ilosavay method. A digest of the protocol:
(§1)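 Modified Griess-Ilosavay assay. Test sample in DMSO was mixed with potassium phosphate buffer (10 mM, pH 7.4) and sodium nitroprusside (10 mM stock), then incubated at 25 °C for 150 min to form nitrite. Sulphanilic acid reagent (0.33%) and N-(1-naphthyl)ethylenediamine dihydrochloride (0.1% w/v) were added, and the mixture stood 1–2 min. Absorbance was read at 546 nm against a blank. Ascorbic acid was the positive control and DMSO the blank. IC50 was obtained by […].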

The nature of assay [2]: Nitric oxide scavenging activity by naphthylethylenediamine dihydrochloride based Griesse-Ilosavay method relative to ascorbic acid. In short, it runs like this: as §1

The structures appear in SMILES notation.

`Cn1c(O)c(C(C2=C(O)CC(C)(C)CC2=O)c2ccc(C=O)cc2)c(=O)n(C)c1=O` (centres undefined) displayed an IC50 in assay [1] of 380 µM.
For the compound `Cn1c(O)c(C(c2ccc3ccccc3c2)c2c(O)n(C)c(=O)n(C)c2=O)c(=O)n(C)c1=O`, in assay [1], it took 79.1 µM to reach half-maximal inhibition (IC50).
For `COc1ccc(C(c2c(O)[nH]c(=O)[nH]c2=O)c2c(O)[nH]c(=O)[nH]c2=O)cc1`, half-maximal inhibition in assay [1] (IC50) required 206 µM.
`Cn1c(O)c(C(C2=C(O)CC(C)(C)CC2=O)c2ccccc2)c(=O)n(C)c1=O` (centres undefined) had an IC50 in assay [1] of 290 µM. The IC50 values of the last two compounds are within 1.5-fold of each other.
In turn, `CC1(C)CC(=O)C(C(c2ccc(C=O)cc2)c2c(O)[nH]c(=O)[nH]c2=O)=C(O)C1` (centres undefined) yielded a half-inhibitory concentration (IC50) in assay [1] of 439 µM. Compared with the last compound, the IC50 is about 1.5-fold higher.
With `O=c1[nH]c(O)c(C(c2ccc(Cl)cc2)c2c(O)[nH]c(=O)[nH]c2=O)c(=O)[nH]1`, in assay [1], the IC50 is 304 µM.
Consider `Cn1c(O)c(C(c2ccc(C=O)cc2)c2c(O)n(C)c(=O)n(C)c2=O)c(=O)n(C)c1=O`, for which, in assay [1], the IC50 is 113 µM.
For the compound `Cn1c(O)c(C(c2ccc([N+](=O)[O-])cc2)c2c(O)n(C)c(=O)n(C)c2=O)c(=O)n(C)c1=O`, half-maximal inhibition in assay [1] (IC50) required 69 µM.
Still for that read-out and setting: the figure for `O=Cc1ccc(C(c2c(O)[nH]c(=O)[nH]c2=O)c2c(O)[nH]c(=O)[nH]c2=O)cc1` is 330 µM.
On the same count and under the same terms, the figure for `O=C1O[C@H]([C@@H](O)CO)C(O)=C1O` [ASCORBIC ACID] is 618 µM.
Same read-out and setting: the figure for `CC1(C)CC(=O)C(C(C2=C(O)CC(C)(C)CC2=O)c2ccc([N+](=O)[O-])cc2)=C(O)C1` is 281 µM; for `Cc1cccc(C(c2c(O)n(C)c(=O)n(C)c2=O)c2c(O)n(C)c(=O)n(C)c2=O)c1` it is 174 µM.
Take `CC1(C)CC(=O)C(C(c2ccccc2)c2c(O)[nH]c(=O)[nH]c2=O)=C(O)C1` (centres undefined): the 50% inhibitory concentration (IC50) in assay [1] was 361 µM.
Take `COc1ccc(C(c2c(O)n(C)c(=O)n(C)c2=O)c2c(O)n(C)c(=O)n(C)c2=O)cc1`: the IC50 in assay [1] came out at 234 µM.
In assay [1], `Cn1c(O)c(C(C2=C(O)CC(C)(C)CC2=O)c2ccc([N+](=O)[O-])cc2)c(=O)n(C)c1=O` (centres undefined) returned an IC50 of 466 µM. Compared with the last compound, the IC50 is about 2-fold higher.
Turning to `Cn1c(O)c(C(c2ccc(O)cc2)c2c(O)n(C)c(=O)n(C)c2=O)c(=O)n(C)c1=O`, the IC50 in assay [1] came out at 310 µM.
In turn, `Cn1c(O)c(C(c2ccc(Cl)cc2)c2c(O)n(C)c(=O)n(C)c2=O)c(=O)n(C)c1=O` gave a half-maximal inhibitory concentration (IC50) in assay [1] of 75 µM.
Same read-out and setting: the same measure for `Cc1ccc(C(c2c(O)[nH]c(=O)[nH]c2=O)c2c(O)[nH]c(=O)[nH]c2=O)cc1`: 377 µM; for `Cc1ccc(C(C2=C(O)CC(C)(C)CC2=O)c2c(O)[nH]c(=O)[nH]c2=O)cc1` (centres undefined): 432 µM; for `Cc1ccc(C(c2c(O)n(C)c(=O)n(C)c2=O)c2c(O)n(C)c(=O)n(C)c2=O)cc1`: 230 µM.
Consider `Cn1c(O)c(C(C2=C(O)CC(C)(C)CC2=O)c2ccc(Cl)cc2Cl)c(=O)n(C)c1=O` (centres undefined), for which the Ratio IC50 in assay [2] came out at 500. The IC50 in assay [1] was found to be 175 µM.
In assay [1], `Cn1c(O)c(C(c2cccc(Br)c2)c2c(O)n(C)c(=O)n(C)c2=O)c(=O)n(C)c1=O` registered an IC50 of 70.1 µM.
Regarding `O=c1[nH]c(O)c(C(c2ccc3ccccc3c2)c2c(O)[nH]c(=O)[nH]c2=O)c(=O)[nH]1`, the IC50 in assay [1] was 308 µM.
